From ChEMBL document CHEMBL3124765, “Glucal-conjugated sterols as novel vascular leakage blocker: structure-activity relationship focusing on the C17-side chain” (Eur J Med Chem, 2014)
The source made the active and inactive calls. No cut-off for these calls is given here.

How the values were obtained:
[1] = organism: Homo sapiens; test: Antiapoptotic activity against HREC at 10 ug/ml after 48 hrs by MTT assay; assay type: functional
[2] = organism: Homo sapiens; test: Antiapoptotic activity against VEGF-treated HREC assessed as enhancement of occludin integrity at 10 ug/ml incubated for 60 mins prior to VEGF challenge measured after 60 mins by immunofluorescence microscopy; assay type: functional
[3] = organism: Homo sapiens; test: Antiapoptotic activity against VEGF-treated HREC assessed as enhancement of occludin integrity at 1 to 10 ug/ml incubated for 60 mins prior to 20 ng/ml VEGF challenge measured after 60 mins by ZO-1 staining-based microscopy; assay type: functional
[4] = organism: Homo sapiens; test: Antiapoptotic activity against HREC assessed as stabilization of cortical actin ring by measuring reduction of VEGF-induced actin stress fibre formation at 10 ug/ml incubated for 60 mins prior to VEGF challenge measured after 60 mins by immunofluorescence microscopy; assay type: functional
[5] = organism: Homo sapiens; test: Antiapoptotic activity against VEGF-treated HREC assessed as enhancement of occludin integrity at 10 ug/ml incubated for 60 mins prior to 50 ng/ml VEGF challenge measured after 60 mins by ZO-1 staining-based microscopy; assay type: functional
[6] = organism: Homo sapiens; test: Antiapoptotic activity against HREC assessed as reduction in VEGF-induced actin stress fibre formation at 10 to 20 ug/ml incubated for 60 mins prior to VEGF challenge measured after 60 mins by immunofluorescence microscopy; assay type: functional
[7] = system: Mus musculus; test: Inhibition of VEGF-induced retinal vascular leakage in C57BL/6 mouse diabetic retinopathy model at 10 ug/ml, […] after 24 hrs by FITC-dextran staining-based fluorescein angiography; assay type: functional, organism-based
Method in brief: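 Eight-week-old C57BL/6 mice received an intravitreal injection of VEGF (50 ng) with or without analog ([…]) in one eye, and DMSO vehicle (same total volume, […]) in the contralateral eye. After 24 h, 40-kDa FITC-dextran (3 mg) was injected into the left ventricle and circulated 5 min. Eyes were fixed in 4% PFA and retinas flat-mounted for fluorescence microscopy.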

[8] = system: Mus musculus; test: Inhibition of retinal vascular leakage in C57BL/6 mouse diabetic retinopathy model at 10 ug/ml, […] after 24 hrs by FITC-dextran staining-based fluorescein angiography; assay type: functional, organism-based
Method in brief: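 Diabetes induced in C57BL/6 mice with streptozotocin 90 mg/kg i.p. in citrate buffer pH 4.5, daily for 4 days; mice with glucose >300 mg/dl 3 days later were used. Analog ([…]) given intravitreally to one eye, DMSO to the other; n=5/group. At 24 h, leakage assessed by FITC-dextran angiography and Evans blue extraction (620 nm) normalized to retinal weight, blood dye and circulation time.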

[9] = organism: Homo sapiens; test: Antiapoptotic activity against HREC after 48 hrs by MTT assay; assay type: functional
Method in brief: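 Serum-deprived human retinal endothelial cells (passages 2–7, grown on gelatin-coated dishes in EBM-2/EGM-2 with 20% FBS) exposed to analogs for 48 h; viability read by MTT colorimetric assay. Single-point screen at 10 mg/mL; dose-response over […]. Controls were medium alone (0 h) and DMSO vehicle.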

[10] = system: Mus musculus; test: Inhibition of retinal vascular leakage in C57BL/6 mouse diabetic retinopathy model assessed as restoration of reduced occludin expression at 10 ug/ml, […] after 24 hrs by Western blotting analysis; assay type: functional, organism-based

| Structure (SMILES) | Activity [1] | other results |
| --- | --- | --- |
| CCCCO/N=C(\C)[C@H]1CC[C@H]2[C@@H]3CC=C4C[C@@H](OC5C=C[C@H](OC(C)=O)C(COC(C)=O)O5)CC[C@]4(C)[C@H]3CC[C@]12C (single isomer, unassigned) | Active |  |
| C=CCO/N=C(\C)[C@H]1CC[C@H]2[C@@H]3CC=C4C[C@@H](OC5C=C[C@H](OC(C)=O)C(COC(C)=O)O5)CC[C@]4(C)[C@H]3CC[C@]12C (single isomer, unassigned) | Active |  |
| CCCCCO/N=C(\C)[C@H]1CC[C@H]2[C@@H]3CC=C4C[C@@H](OC5C=C[C@H](OC(C)=O)C(COC(C)=O)O5)CC[C@]4(C)[C@H]3CC[C@]12C (single isomer, unassigned) | Active |  |
| CC(=O)OC[C@H]1OC(O[C@H]2CC[C@@]3(C)C(=CC[C@H]4[C@@H]5CC[C@H](/C(C)=N/OCc6cccnc6)[C@@]5(C)CC[C@@H]43)C2)C=C[C@@H]1OC(C)=O (stereo partly specified) | inactive |  |
| CC(=O)OC[C@H]1OC(O[C@H]2CC[C@@]3(C)C(=CC[C@H]4[C@@H]5CC[C@H](/C(C)=N/O)[C@@]5(C)CC[C@@H]43)C2)C=C[C@@H]1OC(C)=O (stereo partly specified) | Active |  |
| C=C(CCC=C(C)C)[C@H]1CC[C@]2(C)[C@@H]1[C@H](O)C[C@@H]1[C@@]3(C)CC[C@H](O[C@@H]4O[C@H](CO)[C@@H](O)[C@H](O)[C@H]4O[C@@H]4O[C@H](CO)[C@@H](O)[C@H](O)[C@H]4O)C(C)(C)[C@@H]3CC[C@]12C | Active |  |
| CC(=O)OC[C@H]1OC(O[C@H]2CC[C@@]3(C)C(=CC[C@H]4[C@@H]5CC[C@H](/C(C)=N/OCCC(C)C)[C@@]5(C)CC[C@@H]43)C2)C=C[C@@H]1OC(C)=O (stereo partly specified) | Active |  |
| CO/N=C(\C)[C@H]1CC[C@H]2[C@@H]3CC=C4C[C@@H](OC5C=C[C@H](OC(C)=O)C(COC(C)=O)O5)CC[C@]4(C)[C@H]3CC[C@]12C (single isomer, unassigned) | Active |  |
| CC(=O)OC[C@H]1OC(O[C@H]2CC[C@@]3(C)C(=CC[C@H]4[C@@H]5CC[C@H]([C@H](C)CCCC(C)C)[C@@]5(C)CC[C@@H]43)C2)C=C[C@@H]1OC(C)=O (stereo partly specified) | Active | Activity [2]: Active; Activity [3]: Active; Activity [4]: Active; Activity [5]: Active |
| CCO/N=C(\C)[C@H]1CC[C@H]2[C@@H]3CC=C4C[C@@H](OC5C=C[C@H](OC(C)=O)C(COC(C)=O)O5)CC[C@]4(C)[C@H]3CC[C@]12C (single isomer, unassigned) | Active |  |
| CC(=O)OCC1OC(O[C@H]2CC[C@@]3(C)C(=CC[C@H]4[C@@H]5CC[C@H](/C(C)=N/OC6CCCCC6)[C@@]5(C)CC[C@@H]43)C2)C=C[C@@H]1OC(C)=O (single isomer, unassigned) | Active |  |
| CC(=O)OC[C@H]1OC(O[C@H]2CC[C@@]3(C)C(=CC[C@H]4[C@@H]5CC[C@H]([C@@](C)(O)CCCC(C)C)[C@@]5(C)CC[C@@H]43)C2)C=C[C@@H]1OC(C)=O (stereo partly specified) |  | Activity [6]: Active |
| CC(=O)OC[C@H]1OC(O[C@H]2CC[C@@]3(C)C(=CC[C@H]4[C@@H]5CC[C@H](/C(C)=N/OCC(C)C)[C@@]5(C)CC[C@@H]43)C2)C=C[C@@H]1OC(C)=O (stereo partly specified) | Active |  |
| CC(=O)OC[C@H]1OC(O[C@H]2CC[C@@]3(C)C(=CC[C@H]4[C@@H]5CC[C@H](/C(C)=N/OC6CCCC6)[C@@]5(C)CC[C@@H]43)C2)C=C[C@@H]1OC(C)=O (stereo partly specified) | Active | Activity [2]: Active; inhibition [7]: Active; inhibition [8]: Active; Activity [3]: Active; Activity [9]: Dose-dependent effect; Activity [4]: Active; inhibition [10]: Active; Activity [5]: Active |
| CC(=O)OC[C@H]1OC(O[C@H]2CC[C@@]3(C)C(=CC[C@H]4[C@@H]5CC[C@H](/C(C)=N/OCC=C(C)C)[C@@]5(C)CC[C@@H]43)C2)C=C[C@@H]1OC(C)=O (stereo partly specified) | Active |  |
| CC(C)=CCC[C@](C)(O)[C@H]1CC[C@]2(C)[C@@H]1[C@H](O)C[C@@H]1[C@@]3(C)CC[C@H](O[C@@H]4O[C@H](CO)[C@@H](O)[C@H](O)[C@H]4O[C@@H]4O[C@H](CO)[C@@H](O)[C@H](O)[C@H]4O)C(C)(C)[C@@H]3CC[C@]12C | Active |  |
| CC(=O)OC[C@H]1OC(O[C@H]2CC[C@@]3(C)C(=CC[C@H]4[C@@H]5CC[C@H](/C(C)=C/CCC(C)C)[C@@]5(C)CC[C@@H]43)C2)C=C[C@@H]1OC(C)=O (stereo partly specified) | Active | Activity [6]: Active |
| CC(=O)OC[C@H]1OC(O[C@H]2CC[C@@]3(C)C(=CC[C@H]4[C@@H]5CC[C@H](/C(C)=N/OC6C=CCCC6)[C@@]5(C)CC[C@@H]43)C2)C=C[C@@H]1OC(C)=O (stereo partly specified) | Active | Activity [2]: Active; Activity [9]: Dose-dependent effect; Activity [4]: Active |
| CC(=O)OCC1OC(O[C@H]2CC[C@@]3(C)C(=CC[C@H]4[C@@H]5CC[C@H](/C(C)=N/OC(C)C)[C@@]5(C)CC[C@@H]43)C2)C=C[C@@H]1OC(C)=O (single isomer, unassigned) | Active |  |
| C/C(=C\CCC(C)C)[C@H]1CC[C@H]2[C@@H]3CC=C4C[C@@H](OC5CCCCO5)CC[C@]4(C)[C@H]3CC[C@]12C (stereo partly specified) | Active |  |
| C#CCO/N=C(\C)[C@H]1CC[C@H]2[C@@H]3CC=C4C[C@@H](OC5C=C[C@H](OC(C)=O)[C@@H](COC(C)=O)O5)CC[C@]4(C)[C@H]3CC[C@]12C (stereo partly specified) | Active |  |
| CC(=O)OC[C@H]1OC(O[C@H]2CC[C@@]3(C)C(=CC[C@H]4[C@@H]5CC[C@H](/C(C)=N/OCc6ccccc6)[C@@]5(C)CC[C@@H]43)C2)C=C[C@@H]1OC(C)=O (stereo partly specified) | Active | Activity [2]: Active; Activity [9]: Dose-dependent effect; Activity [4]: Active |
